Measurements: ChEMBL document CHEMBL5500386, “Design, synthesis and bioactivity evaluation of 4-hydroxycoumarin derivatives as potential anti-inflammatory agents against acute lung injury and colitis” (Eur J Med Chem, 2024)
Activity calls are given as the source filed them. No cut-off for these calls is given here.

How the values were obtained:
[1] = test system: J774.A1; test: Antiinflammatory activity in LPS-induced mouse J774.a1 cells assessed as inhibition of IL-6 production by measuring fold change at 10 uM pretreated for 2 hrs followed by LPS stimulation and measured after 30 mins by ELISA relative to 4-hydroxycoumarin; type: functional; conditions: time 2.5 hrs
[2] = test system: THP-1; test: Antiinflammatory activity in LPS-induced human THP-1 cells assessed as inhibition of IL-6 production pretreated for 30 mins followed by LPS stimulation and measured after 24 hrs by ELISA; type: functional, cell-based
Outline: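 Cells pretreated 30 min with a gradient of concentrations (2.5–10 μM range) or DMSO, then given LPS 0.5 μg/mL for 24 h. IL-6 in medium measured by ELISA and normalised to living cell number by MTT. Expressed as % of the LPS group, mean ± SEM of triplicates. IC50 taken from the concentration-response.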

[3] = test system: J774.A1; test: Inhibition of LPS-induced NF-kappaB activation in mouse J774.A1 cells assessed as reduction in p65 phosphorylation at 5 to 20 uM pretreated for 2 hrs followed by LPS stimulation and measured after 30 mins by Western blot analysis; type: cell-based; conditions: dose 5-20 µM, time 2.5 hrs
Outline: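 J774A.1 macrophages pretreated with 20, 10 or 5 μM for 2 h, then LPS 0.5 μg/mL for 30 min. RIPA lysates quantified by Bradford. 40 μg run on 12.5 % SDS-PAGE and transferred to PVDF. Blocked 1.5 h in BSA, primary antibody overnight at 4 °C, secondary 2 h at room temperature, detected by ECL.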

[4] = test system: Mus musculus; test: (§1) Protection against LPS-induced C57BL/6 mouse model of acute lung injury assessed as reduction in destruction of the alveolar cell structure at 20 mg/kg, po administered 3 times for every 12 hrs followed by LPS stimulation at 5 mg/kg and measured after 6 hrs by H and E staining based analysis; type: functional, organism-based; conditions: time 30.0 hrs
Outline: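 LPS-induced ALI in C57BL/6 mice: 20 mg/kg orally three times at 12 h intervals, then intratracheal LPS 5 mg/kg, killed at 6 h. Lungs paraffin-embedded, cut into 5 μm sections and H&E stained. Viewed at ×20.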

[5] = test system: Mus musculus; test: Protection against LPS-induced C57BL/6 mouse model of acute lung injury assessed as reduction in inflammatory cell infiltration in lung at 20 mg/kg, po administered 3 times for every 12 hrs followed by LPS stimulation at 5 mg/kg and measured after 6 hrs by immunohistochemical staining based analysis; type: functional, organism-based; conditions: time 30.0 hrs
Outline: (§2)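 LPS-induced ALI in C57BL/6 mice: 20 mg/kg orally three times at 12 h intervals, then intratracheal LPS 5 mg/kg, lungs taken at 6 h. F4/80 IHC: xylene deparaffinisation, citrate pH 6 retrieval for 25 min, primary antibody at 4 °C for 12 h, secondary 1:2000, DAB and hematoxylin. Viewed at ×20.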

[6] = test system: Mus musculus; test: Protection against LPS-induced C57BL/6 mouse model of acute lung injury assessed as reduction in thickening of the alveolar septum at 20 mg/kg, po administered 3 times for every 12 hrs followed by LPS stimulation at 5 mg/kg and measured after 6 hrs by immunohistochemical staining based analysis; type: functional, organism-based; conditions: time 30.0 hrs; outline: as §2
[7] = test system: Mus musculus; test: as §1, with “immunohistochemical” for “H and E”; type: functional, organism-based; conditions: time 30.0 hrs; outline: as §2
[8] = test system: Mus musculus; test: (§3) Antiinflammatory activity in DSS-induced male C57BL/6 mouse model of inflammatory bowel disease assessed as reduction in F4/80 positive cell population in intestine at 20 mg/kg, IG administered with compound and DSS for 7 days followed by DSS replacement with distilled water for 3 days by immunohistochemistry staining based analysis; type: functional, organism-based; conditions: time 10.0 day
Outline: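 DSS colitis in C57BL/6 mice (2.5 % DSS for 7 days, then water for 3 days), 20 mg/kg po daily in DMSO/CMC-Na, n = 6. Colon fixed in 4 % formaldehyde. For IHC: deparaffinised in xylene, antigen retrieval by boiling in citrate buffer pH 6 for 25 min, primary antibody at 4 °C for 12 h, secondary 1:2000, then DAB with hematoxylin counterstain.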

[9] = test system: Mus musculus; test: as §3, with “red and white pulp merging” for “F4/80 positive cell population”, “spleen” for “intestine”, “H and E” for “immunohistochemistry”; type: functional, organism-based; conditions: time 10.0 day
[10] = Acute toxicity in male ICR mouse assessed as histopathological changes in heart at 500 to 1000 mg/kg, po administered daily for 10 days by H and E staining based analysis; type: organism-based; conditions: in vivo, 240 h, dose 500-1000 mg/kg, time 10 day
Outline: (§4)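 Male ICR mice (8 weeks, 30 g ± 2 g), acclimatised 1 week, randomised into 1000 mg/kg, 500 mg/kg and untreated control groups (n = 24 total). Dosed by daily gavage, compound dissolved in 0.5 % DMSO then added to normal saline. Body weight and behaviour recorded daily. Euthanised after 10 days; heart, liver, spleen, lung and kidney examined by H&E staining.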

[11] = Acute toxicity in male ICR mouse assessed as histopathological changes in lung at 500 to 1000 mg/kg, po administered daily for 10 days by H and E staining based analysis; type: organism-based; conditions: in vivo, 240 h, dose 500-1000 mg/kg, time 10 day; outline: as §4
[12] = Tmax in male Sprague-Dawley rat at 10 mg/kg, po measured upto 24 hrs by triple quadrupole mass spectrometric analysis; type: ADME, organism-based; conditions: in vivo
Outline: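 Male SD rats (8 weeks, 200 g ± 20 g), n = 3 per route. Oral: 10 mg/kg by gavage in 0.05 % DMSO/normal saline, tail-vein blood at 13 times from 10 min to 24 h. IV: 1 mg/kg tail vein in 5 % DMSO/30 % PEG400/65 % saline, 14 samples from 5 min to 24 h. Heparinised plasma precipitated with acetonitrile containing internal standard. Non-compartmental analysis on mean concentrations.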

## CC(=O)N1CCN(CCOc2cc(=O)oc3ccccc23)CC1
[1]
  fold change (FC): 3
[2]
  IC50: 6.51 µM
[2]; time 24.5 hrs
  Activity: Dose-Dependent Effect
[3]
  inhibition: inactive
[4]
  Activity: Active
[5]
  Activity: Active
[6]
  Activity: Active
[7]
  Activity: Active
[8]
  Activity: Active
[9]
  Activity: Active
[10]
  Activity: Non-Toxic
[11]
  Activity: Non-Toxic
[12]
  Tmax: 40.2 min
